Measured values from ChEMBL document CHEMBL4513216, “Probing the Open Global Health Chemical Diversity Library for Multistage-Active Starting Points for Next-Generation Antimalarials” (ACS Infect Dis, 2020).

Test: Toxicity liver stage against HepG2, at 10uM
Assay type: cell-based
Parameters: test concentration 10 uM, cell line HepG2-A16-CD81EGFP
Details: human, HepG2-A16-CD81EGFP cells; read-out: INHIBITION
Procedure, shortened: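 Uninfected HepG2-A16-CD81EGFP cells, 3 × 10^3 per well, 1536-well, plated on prespotted compound at 10 μM final, parasite-free screening media added to match infected plates; puromycin 10 μM positive, DMSO 0.5% negative; run in parallel with 48 h PbLuc assay at 37 °C, 5% CO2; viability by CellTiter-Glo luminescence, normalized to controls.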

| SMILES | cytotoxicity at 10 µM [%] |
| --- | --- |
| COc1ccc(-c2nnc(SCC(=O)NCC(C)C)[nH]2)c(OC)c1 | -6.73 |
| Cc1ccccc1N1CCN(C(=O)c2cscn2)C(C)C1 (stereo not given) | 0.403 |
| CC1CN(S(=O)(=O)c2ccc(C(=O)NCC(F)F)cc2)CCCO1 (stereo not given) | 4.05 |
| CCOCC1CN(S(=O)(=O)N(C)C)Cc2cnn(C)c21 (stereo not given) | -4.2 |
| COc1cccc(-n2cc(-c3ccnc(N[C@H](CO)C(C)C)n3)cn2)c1 | -2.04 |
| CC(=O)N1CC2(CCCCN2Cc2ccc(Cl)cc2)Cc2ccccc21 (stereo not given) | 14.5 |
| Cc1nc(CN(C)C(=O)c2cccc(CC3CCNCC3)c2)no1 | -5.56 |
| CCN(C)CC1CCN(c2ncc(Br)cn2)C1 (stereo not given) | -2.55 |
| COc1ccc(CNC(=O)Nc2ccc(CN3CCOC3=O)cc2)cc1 | -1.44 |
| CC(=O)N[C@@H]1CN(S(=O)(=O)Cc2ccccc2)C[C@H]1C(C)C | -5.61 |
| CN1CCN(Cc2ccncc2)Cc2cccnc21 | -72.7 |
| Cc1noc(C)c1Cc1nc(C2CC2)no1 | 5.42 |
| Cc1csc(N2CCCN(C(=O)C(C)n3ccnc3)CC2)n1 (stereo not given) | -9.46 |
| c1cncc(OCc2noc3c2CN(Cc2ccoc2)CC3)c1 | -8.33 |
| CO[C@H]1CN(C(=O)OC(C)(C)C)CC1NCc1cc[nH]c1 (stereo not given in full) | -46.6 |
| CS(=O)(=O)c1cc(S(N)(=O)=O)ccc1NCC1CCCO1 (stereo not given) | 6.26 |
| CCN(CC)CCn1cc(NC(=O)c2ccccc2OC)cn1 | 7.04 |
| COCCNC(=O)c1cc(C(C)C)nc(N2CCCC2)n1 | 5.03 |
| Cc1nnc2ccc(OCCNS(C)(=O)=O)nn12 | -6.02 |
| Cc1nc(CN2CCOC(Cn3cccn3)C2)no1 (stereo not given) | -11.6 |
| O=c1oc(-c2cccs2)nn1CC(O)c1ccccc1F (stereo not given) | -14.7 |
| Cc1ccc(CN2CCC3(CC2)CCN(Cc2ccoc2)CC3)cc1 | 3.47 |
| Cc1cnc(C(=O)N2CC[C@H]3C[C@@H](c4nc(C)cs4)O[C@@H]3C2)cn1 | 9.32 |

| SMILES | cytotoxicity at 10 µM [%] |
| --- | --- |
| NC(=O)c1cc2c(nc1Oc1cccc(CN3CCCC3)c1F)CCC2 | -1.47 |
| Cc1cc2nc(C(C)C)cc(NCCc3cccn3C)n2n1 | 0.407 |
| Nc1c(N2CCCCC2)ncnc1N1CCOCC1 | 3.66 |
| Cc1nc(C(=O)N2CC[C@@]3(C[C@@H](NS(C)(=O)=O)CCO3)C2)cs1 | -66 |
| Cc1nn(C)c(N(C)C)c1CNCc1cccnc1-n1cncn1 | -0.313 |
| c1cnc(N2CCC3(CCN(CC4CCOC4)CC3)C2)nc1 (stereo not given) | -5.56 |
| COCCN(C)C[C@@H]1CN(C(=O)c2ccc3c(c2)OCO3)C[C@@H]1CO | 8.47 |
| COCCC1(C(=O)O)CCCN(C(=O)c2cc(C)oc2C)C1 (stereo not given) | -5.89 |
| CCOc1ccc(NC(=O)C2OC(c3cccs3)=NN2C(C)=O)cc1 (stereo not given) | 4.77 |
| CC(C)c1cc(CN2CCNCC2)no1 | -10.9 |
| CCc1cnc(N2C[C@@H](NC(=O)c3cscn3)[C@H]3COC[C@H]32)nc1 | -127 |
| Cc1nc(C(C)Nc2ncnc3c2CCNCC3)c(C)s1 (stereo not given) | -6.64 |
| Cn1ncc2c1CCCC2NCc1cccc(OC2CCCC2)c1 (stereo not given) | -19.3 |
| CCCSCC(=O)N1CCCC2(CCC(=O)N(CCc3c[nH]cn3)C2)C1 (stereo not given) | -0.0682 |
| CS(=O)(=O)NC[C@]12COC[C@H]1CN(C(=O)C1CCSCC1)C2 | -112 |
| CCn1cnnc1Cn1cccc(C(F)(F)F)c1=O | -9.8 |
| CC(=O)N1CCC(c2nc(Cc3ccccc3)no2)C1 (stereo not given) | 5.15 |
| Cn1cc(C(=O)N2C[C@@H]3COC[C@]3(COCc3cccnc3)C2)cn1 | -0.8 |
| O=C(CCc1ccco1)N1CCC(Oc2ccccc2)(C(=O)O)CC1 | 1.46 |
| CC(C)C(=O)NCCNc1nccc(-c2cc(C(=O)O)ccn2)n1 | -24 |
| CCOc1cccc(CN2CCCn3nc(CNS(C)(=O)=O)cc3C2)c1 | -4.01 |
| O=C(CCCOc1ccccc1)N1CCCC1Cn1cccn1 (stereo not given) | -7.83 |
